Data from ChEMBL document CHEMBL3596120, “Discovery of natural alkaloid bouchardatine as a novel inhibitor of adipogenesis/lipogenesis in 3T3-L1 adipocytes” (Bioorg Med Chem, 2015).
Activity calls are given as the source filed them.

Experiments:
[1] = Reduction in SREBP-1c mRNA expression in mouse 3T3L1 cells at 1 to 50 uM after 72 hrs by RT-PCR method; format: functional, cell-based; details: 3T3-L1
Summary of the method: (§1)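 3T3-L1 preadipocytes grown in DMEM with 10% FBS at 37 °C under 5% CO2. Differentiation starts 2 days post-confluence (day 0) with IBMX, 100 ng/mL dexamethasone and insulin for 3 d, then insulin in 10% FBS/DMEM for 3 d, then basic medium for 3 d. Compound is added on day 0 and renewed at day 3. Vehicle control receives the same volume of DMSO.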

[2] = Reduction in C/EBPbeta mRNA expression in mouse 3T3L1 cells at 25 uM by RT-PCR method; format: functional, cell-based; details: 3T3-L1, TDE = time-dependent effect; summary of the method: as §1
[3] = Reduction in C/EBPdelta mRNA expression in mouse 3T3L1 cells at 25 uM by RT-PCR method; format: functional, cell-based; details: 3T3-L1, TDE = time-dependent effect; summary of the method: as §1
[4] = Reduction in C/EBPalpha mRNA expression in mouse 3T3L1 cells at 25 uM by RT-PCR method; format: functional, cell-based; details: 3T3-L1, TDE = time-dependent effect
[5] = Reduction in C/PPARgamma mRNA expression in mouse 3T3L1 cells at 25 uM by RT-PCR method; format: functional, cell-based; details: 3T3-L1, TDE = time-dependent effect; summary of the method: as §1
[6] = Reduction in C/EBPalpha protein expression in mouse 3T3L1 cells at 1 to 50 uM by Western blot method; format: functional, cell-based; details: 3T3-L1
Summary of the method: (§2)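 Mouse 3T3-L1 cells taken through the differentiation protocol, with compound or DMSO vehicle given from day 0 and renewed at day 3. Cells lysed on ice for 0.5 h in RIPA with PMSF, Na3VO4, NaF and protease inhibitors, then centrifuged at 12,000g. Lysates run on 12% SDS-PAGE and transferred to PVDF. Blots probed overnight at 4 °C and detected with HRP secondary. Bands quantified by optical density against GAPDH. Three independent experiments.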

[7] = Reduction in PPARgamma protein expression in mouse 3T3L1 cells at 1 to 50 uM by Western blot method; format: functional, cell-based; details: 3T3-L1; summary of the method: as §1
[8] = Reduction in SREBP-1c protein expression in mouse 3T3L1 cells at 1 to 50 uM by Western blot method; format: functional, cell-based; details: 3T3-L1; summary of the method: as §1
[9] = Reduction in SCD1 protein expression in mouse 3T3L1 cells at 1 to 50 uM after 9 days by Western blot method; format: functional, cell-based; details: 3T3-L1; summary of the method: as §1
[10] = Reduction in FAS protein expression in mouse 3T3L1 cells at 1 to 50 uM after 9 days by Western blot method; format: functional, cell-based; details: 3T3-L1; summary of the method: as §1
[11] = Reduction in ACC protein expression in mouse 3T3L1 cells at 1 to 50 uM after 9 days by Western blot method; format: functional, cell-based; details: 3T3-L1; summary of the method: as §2
[12] = tested on: 3T3-L1; experiment: Increase in AMPKalpha Thr172 phosphorylation in mouse 3T3L1 cells at 1 to 50 uM after 9 days by Western blot method; format: cell-based; summary of the method: as §2
[13] = tested on: 3T3-L1; experiment: Increase in AMPKbeta Ser108 phosphorylation in mouse 3T3L1 cells at 1 to 50 uM after 9 days by Western blot method; format: cell-based; summary of the method: as §2
[14] = tested on: 3T3-L1; experiment: Activation of AMPK in mouse 3T3L1 cells assessed as increase in ACC Ser79 phosphorylation at 1 to 50 uM after 9 days by Western blot method; format: cell-based; summary of the method: as §2
[15] = Reduction in AMPKalpha protein expression in mouse 3T3L1 cells at 1 to 50 uM after 9 days by Western blot method; format: functional, cell-based; details: 3T3-L1; summary of the method: as §2
[16] = Reduction in AMPKbeta protein expression in mouse 3T3L1 cells at 1 to 50 uM after 9 days by Western blot method; format: functional, cell-based; details: 3T3-L1; summary of the method: as §2
[17] = tested on: 3T3-L1; experiment: Increase in AMPKalpha Thr172 phosphorylation in mouse 3T3L1 cells at 25 uM by Western blot method; format: cell-based; details: TDE = time-dependent effect
[18] = tested on: 3T3-L1; experiment: Reduction in AMPKalpha1 mRNA expression in mouse 3T3L1 cells at 25 uM after 24 hrs by RT-PCR method; format: functional, cell-based
[19] = tested on: 3T3-L1; experiment: Reduction in AMPKalpha2 mRNA expression in mouse 3T3L1 cells at 25 uM after 24 hrs by RT-PCR method; format: functional, cell-based
[20] = tested on: 3T3-L1; experiment: Inhibition of adipogenesis in mouse 3T3L1 cells assessed as reduction in triglyceride content at 25 uM by colorimetric assay; format: functional, cell-based
[21] = tested on: 3T3-L1; experiment: Increase in AMPKalpha Thr172 phosphorylation in mouse 3T3L1 cells at 25 uM after 9 days by Western blot method; format: cell-based; summary of the method: as §2
[22] = tested on: 3T3-L1; experiment: Activation of AMPK in mouse 3T3L1 cells assessed as increase in ACC Ser79 phosphorylation at 25 uM after 9 days by Western blot method; format: cell-based; summary of the method: as §2
[23] = Reduction in SREBP-1c protein expression in mouse 3T3L1 cells at 25 uM after 3 days by Western blot method; format: functional, cell-based; details: 3T3-L1; summary of the method: as §1
[24] = Reduction in PPARgamma protein expression in mouse 3T3L1 cells at 25 uM after 3 days by Western blot method; format: functional, cell-based; details: 3T3-L1; summary of the method: as §1
[25] = Reduction in C/EBPalpha protein expression in mouse 3T3L1 cells at 25 uM after 3 days by Western blot method; format: functional, cell-based; details: 3T3-L1; summary of the method: as §1
[26] = Reduction in FAS protein expression in mouse 3T3L1 cells at 25 uM after 9 days by Western blot method; details: 3T3-L1
[27] = Reduction in SCD1 protein expression in mouse 3T3L1 cells at 25 uM after 9 days by Western blot method; details: 3T3-L1

Measured: Activity

O=Cc1c(-c2nc3ccccc3c(=O)[nH]2)[nH]c2ccccc12
active: [1] | [2] tde | [3] tde | [4] tde | [5] tde | [6] | [7] | [8] | [9] | [10] | [11] | [12] Dose-dependent effect | [13] Dose-dependent effect | [14] | [15] | [16] | [17] tde | [18] | [19] | [20] | [21] | [22] | [23] | [24] | [25] | [26] | [27]
